Assay results from PMC4764993 (Canadian journal of physiology and pharmacology, 2015).

Biological target: MMP-9 (Homo sapiens, UniProt P14780)
Test: In-vitro MMP-9 cleavage assay of synthetic OPN-peptides
Assay type: biochemical
Details: active MMP-9, 20:1 (w/w), 37 °C, 24 h; MS/MS identification of fragments
Outline: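 Synthetic N-acetylated, C-amidated mouse OPN peptides, each spanning a candidate cleavage site mid-sequence, incubated with active MMP-9 at 20:1 (w/w) in 1× zymogram developing buffer, 37 °C, 24 h. Controls lacked enzyme or peptide. Reactions C18-desalted, then LC-MS/MS (5–45% acetonitrile over 20 min; MS resolution 70 000, MS2 17 500). Fragments compared against both controls.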

Sequence of MMP-9 (P14780 107-707 limits assumed, species assumed): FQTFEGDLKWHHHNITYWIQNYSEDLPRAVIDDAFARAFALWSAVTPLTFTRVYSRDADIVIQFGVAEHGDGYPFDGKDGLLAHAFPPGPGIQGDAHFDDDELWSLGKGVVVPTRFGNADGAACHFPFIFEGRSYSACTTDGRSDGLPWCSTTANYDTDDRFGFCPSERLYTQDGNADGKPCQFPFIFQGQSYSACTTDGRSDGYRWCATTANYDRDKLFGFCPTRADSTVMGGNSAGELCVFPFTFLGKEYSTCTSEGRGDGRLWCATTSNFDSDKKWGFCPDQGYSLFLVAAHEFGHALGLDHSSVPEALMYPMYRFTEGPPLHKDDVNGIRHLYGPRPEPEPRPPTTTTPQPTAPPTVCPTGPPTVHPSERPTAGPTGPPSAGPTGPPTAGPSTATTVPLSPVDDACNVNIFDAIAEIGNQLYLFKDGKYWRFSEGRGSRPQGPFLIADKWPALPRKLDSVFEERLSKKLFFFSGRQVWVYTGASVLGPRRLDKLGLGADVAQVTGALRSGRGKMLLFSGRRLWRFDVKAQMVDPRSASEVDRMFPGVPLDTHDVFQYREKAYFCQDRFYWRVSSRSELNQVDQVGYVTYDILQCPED

MMP-9 cleavage site(s) found in the synthetic peptide	Substance
GL (position 151–152)	Ac-NGRGDSLAYGLRSKSRSFQV-NH2 [GL fragment]
AQ and LL; position 193-194 and 195-196	Ac-SLDVIPVAQLLSMPSDQDNN-NH2 [LL fragment]
